According to publication PMC4335074 (Clinical cancer research : an official journal of the …, 2014):
Read-outs that look alike come from different tables or passages of the source.

Tests used:
[1] = system: KRAS-mutant NSCLC; details: phase II, KRAS-mutant NSCLC patients; cited from earlier work
[2] = system: pT70 4E-BP1; test: Immunoblotting of downstream signalling biomarkers in HCT116 cells; format: cell-based, Human; details: HCT116, 24 hours, immunoblot
How it was run: (§1)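 HCT116 colon cancer cells (KRAS G13D; from ATCC, STR-authenticated) were exposed for 24 h to the AKT-inhibitor test compound, the MEK-inhibitor test compound, or both together, each at set concentrations, before immunoblot analysis of phospho-markers.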

[3] = system: CYP3A4; details: no reference given; cited from earlier work
[4] = system: P-glycoprotein; details: no reference given; cited from earlier work
[5] = system: tumour pS473 AKT; details: MK-2206 monotherapy 60 mg QOD; cited from earlier work
[6] = system: pT202/Y204 ERK; test: Immunoblotting of downstream signalling biomarkers in HCT116 cells; format: cell-based, Human; details: HCT116, 24 hours, immunoblot
How it was run: as §1

[7] = system: AKT 3; details: cited from earlier work
[8] = system: CYP2C19; details: no reference given; cited from earlier work
[9] = system: CYP1A2; details: no reference given; cited from earlier work
[10] = system: AKT 2; details: cited from earlier work
[11] = system: AKT 1; details: cited from earlier work
[12] = system: pS235/236 S6 ribosomal protein (S6RP); test: Immunoblotting of downstream signalling biomarkers in HCT116 cells; format: cell-based, Human; details: HCT116, 24 hours, immunoblot
How it was run: as §1

[13] = system: pS473 AKT; test: as above; format: cell-based, Human; details: HCT116, 24 hours, immunoblot
How it was run: as §1

[14] = cited from earlier work
[15] = system: pS473 AKT; details: at 57 nmol/L MK-2206, preclinical models; no reference given; cited from earlier work
[16] = preclinical models; no reference given; cited from earlier work
[17] = Phase I combination study: pharmacokinetics; format: in vivo, human; details: for Cmax: selumetinib 100 mg QD, combination MTD cohort
[18] = selumetinib monotherapy, cited from earlier work
[19] = system: pERK; details: at 6 hours, peripheral blood mononuclear cells and paired tumour biopsies; cited from earlier work
[20] = system: MEK; details: non-ATP competitive; cited from earlier work

**Q.** With `CC(=O)O[C@@]12CO[C@@H]1C[C@H](O)[C@@]1(C)C(=O)[C@H](O)C3=C(C)[C@@H](OC(=O)[C@H](O)[C@@H](NC(=O)OC(C)(C)C)c4ccccc4)C[C@@](O)([C@@H](OC(=O)c4ccccc4)[C@H]21)C3(C)C` [docetaxel] as the compound, how does the “Median overall survival (OS)” value [1] read?
**A.** 5.3 months

**Q.** And the Progression free survival [1]?
**A.** 2.1 months

**Q.** With `NC1(c2ccc(-c3nc4ccn5c(=O)[nH]nc5c4cc3-c3ccccc3)cc2)CCC1` [MK-2206] as the compound, how does the “Inhibition of pT70 4E-BP1” value [2] read?
**A.** incompletely inhibited

**Q.** What about the “Inhibition of CYP3A4” value [3] of the same compound?
**A.** neither of these drugs is a potent inhibitor

**Q.** What about the P-glycoprotein inhibition [4] of the same compound?
**A.** only a weak inhibitor

**Q.** What about the P-glycoprotein substrate status [4] of the same compound?
**A.** substrates

**Q.** And the “Median suppression of post-dose tumour pS473 AKT” value [5]?
**A.** 81%

**Q.** And the “Inhibition of pT202/Y204 ERK” value [6]?
**A.** no effect

**Q.** And the IC50 [7]?
**A.** 65 nM

**Q.** And the “Inhibition of CYP2C19” value [8]?
**A.** neither of these drugs is a potent inhibitor

**Q.** And the “Inhibition of CYP1A2” value [9]?
**A.** neither of these drugs is a potent inhibitor

**Q.** What about the IC50 [10] of the same compound?
**A.** 12 nM

**Q.** What about the “Inhibition of pS235/236 S6RP” value [12] of the same compound?
**A.** no effect

**Q.** And the “Inhibition of pS473 AKT” value [13]?
**A.** completely abrogated

**Q.** And the “Terminal half-life (t1/2)” value ([14]; MK-2206 monotherapy 60 mg QOD)?
**A.** 71.3 h

**Q.** And the “Maximum-tolerated dose (MTD)” value ([14]; MK-2206 monotherapy, QOD schedule)?
**A.** 60 mg

**Q.** What about the “Maximum-tolerated dose (MTD)” value ([14]; MK-2206 monotherapy, weekly schedule) of the same compound?
**A.** 200 mg

**Q.** And the Clinical toxicities ([14]; MK-2206 monotherapy)?
**A.** erythematous maculopapular rash and stomatitis

**Q.** What about the “Dose-limiting toxicity (DLT)” value ([14]; MK-2206 monotherapy) of the same compound?
**A.** Rash

**Q.** And the “Inhibition of pS473 AKT” value [15]?
**A.** > 70%

**Q.** And the half-life ([17]; human, in vivo, oral)?
**A.** 61.7 ± 15.2 h

**Q.** And the “Patients achieving target steady-state trough concentration of >57 nmol/L” value ([17]; in 48 hours at the 135 mg QW MTD level)?
**A.** 100%

**Q.** Which results are given for `Cn1cnc2c(F)c(Nc3ccc(Br)cc3Cl)c(C(=O)NOCCO)cc21` [selumetinib]?
**A.** Inhibition of pT70 4E-BP1 [2]: incompletely suppressed; Established dose ([18]; freebase powder formulation, BID): 100 mg; Terminal t1/2 ([18]; hydrogen sulphate oral capsule): 5.3 h; Clinical toxicities [18]: acneiform dermatitis, diarrhoea, fatigue, nausea, and peripheral oedema; Dose-limiting toxicity (DLT) [18]: Rash; Inhibition of CYP3A4 [3]: neither of these drugs is a potent inhibitor; P-glycoprotein inhibition [4]: not an inhibitor; P-glycoprotein substrate status [4]: substrates; Inhibition of pT202/Y204 ERK [6]: blocked pT202/Y204 ERK completely; Inhibition of CYP2C19 [8]: neither of these drugs is a potent inhibitor; Inhibition of CYP1A2 [9]: neither of these drugs is a potent inhibitor; Suppression of pERK [19]: observed; Inhibition of pS235/236 S6RP [12]: incompletely suppressed; IC50 [20]: 10 to 14 nM; Inhibition of pS473 AKT [13]: did not affect; Cmax ([17]; human, in vivo, oral, Cmax range): 554 to 2540 ng/mL; Cmax ([17]; human, in vivo, oral, Mean Cmax): 1140 ng/mL
